Columns and labels:
[1] = molecular target: T1, Human immunodeficiency virus type 1 integrase (Human immunodeficiency virus 1, UniProt Q7ZJM1); test: Inhibition of strand transfer activity of HIV-1 integrase
In short: (§1)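 Recombinant HIV-1 integrase (200 nM final) preincubated with inhibitor 30 min at 30 °C in buffer (pH 7.2 MOPS, 7.5 mM MnCl2, 10% DMSO, 50 mM NaCl, BSA, reducing agents, glycerol). Then 20 nM 5′-32P-labeled linear oligonucleotide substrate added, reaction run 1 h more. Products resolved on denaturing 20% polyacrylamide/urea gel. IC50 read from plot of concentration versus percent inhibition.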

[2] = molecular target: T1, Human immunodeficiency virus type 1 integrase; test: Inhibition of 3'- processing activity of HIV-1 integrase; in short: as §1

T1 sequence (Q7ZJM1 whole entry): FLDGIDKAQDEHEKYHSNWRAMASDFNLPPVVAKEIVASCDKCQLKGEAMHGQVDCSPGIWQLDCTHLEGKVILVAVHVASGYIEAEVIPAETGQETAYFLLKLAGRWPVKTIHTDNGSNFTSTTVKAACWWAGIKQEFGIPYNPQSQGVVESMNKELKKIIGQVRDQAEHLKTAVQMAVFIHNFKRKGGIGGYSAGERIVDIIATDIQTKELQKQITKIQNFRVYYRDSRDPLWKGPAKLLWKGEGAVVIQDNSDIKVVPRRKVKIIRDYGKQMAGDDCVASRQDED

| SMILES | IC50 [1] [µM] | IC50 [2] [µM] |
| --- | --- | --- |
| O=C(/C=C/c1ccc(O)c(O)c1)CC(=O)/C=C/c1ccc(O)c(O)c1 | 3.1 | 6 |
| COc1ccc(/C=C/C(=O)CC(=O)/C=C/c2ccc(OC)cc2)cc1 | > 300 | > 300 |
| COc1cc(CCC(=O)CC(=O)CCc2ccc(O)c(OC)c2)ccc1O [TETRAHYDROCURCUMIN] | > 300 | > 300 |
| COc1cc(/C=C/C(=O)CC(=O)/C=C/c2ccc(O)c(OC)c2)ccc1O [CURCUMIN] | 140 | 150 |
| O=C(/C=C/c1ccc(O)c(O)c1)O[C@H](Cc1ccc(O)c(O)c1)C(=O)O [ROSMARINIC ACID] | 4 | 9 |
| COc1cc(/C=C/C(O)=C/C(=O)/C=C/c2ccc(O)cc2)ccc1O [DEMETHOXYCURCUMIN] | 120 | 140 |
| O=C(/C=C/c1ccccc1)CC(=O)/C=C/c1ccccc1 | > 300 | > 300 |
| O=C(/C=C/c1ccc(O)cc1)CC(=O)/C=C/c1ccc(O)cc1 [BISDEMETHOXYCURCUMIN] | 80 | 120 |
| COc1cc(/C=C/C(=O)CC(=O)/C=C/c2ccc(O)c(O)c2)ccc1O | 9 | 18 |
